Laboratory results taken from ChEMBL document CHEMBL1149195, “N,N-dialkyl-2-phenylindol-3-ylglyoxylamides. A new class of potent and selective ligands at the peripheral benzodiazepine receptor” (J Med Chem, 2004).

How the values were obtained:
Translocator protein = Translocator protein (Rattus norvegicus, UniProt P16257); test: Binding affinity to peripheral benzodiazepine receptors using [3H]-PK11195 radioligand in rat kidney mitochondrial membrane; assay type: cell membranes
[1] = biological target: GABA-A receptor; anion channel (Rattus norvegicus) (UniProt O09028+P15431+P18506+P18508+P19969+P20236+P23574+P23576+P28471+P28473+P30191+P62813+P63079+P63138+Q91ZM7+Q9ES14); test: Percent inhibition of rat benzodiazepine receptor assayed using [3H]-flumazenil radioligand at 10 um concentration; assay type: protein-complex assay
In short: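 Displacement of [3H]flumazenil specific binding in rat brain membranes by test compound at fixed 10 µM; percent inhibition as mean ± SEM of five determinations.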

[2] = biological target: T1, Cholesterol side-chain cleavage enzyme, mitochondrial (Rattus norvegicus, UniProt P14137); test: Stimulation of pregnenolone formation from rat C6 glioma cells; assay type: functional, cell-based; parameters: concentration or dose not given beside the values
T1 sequence (P14137 whole entry): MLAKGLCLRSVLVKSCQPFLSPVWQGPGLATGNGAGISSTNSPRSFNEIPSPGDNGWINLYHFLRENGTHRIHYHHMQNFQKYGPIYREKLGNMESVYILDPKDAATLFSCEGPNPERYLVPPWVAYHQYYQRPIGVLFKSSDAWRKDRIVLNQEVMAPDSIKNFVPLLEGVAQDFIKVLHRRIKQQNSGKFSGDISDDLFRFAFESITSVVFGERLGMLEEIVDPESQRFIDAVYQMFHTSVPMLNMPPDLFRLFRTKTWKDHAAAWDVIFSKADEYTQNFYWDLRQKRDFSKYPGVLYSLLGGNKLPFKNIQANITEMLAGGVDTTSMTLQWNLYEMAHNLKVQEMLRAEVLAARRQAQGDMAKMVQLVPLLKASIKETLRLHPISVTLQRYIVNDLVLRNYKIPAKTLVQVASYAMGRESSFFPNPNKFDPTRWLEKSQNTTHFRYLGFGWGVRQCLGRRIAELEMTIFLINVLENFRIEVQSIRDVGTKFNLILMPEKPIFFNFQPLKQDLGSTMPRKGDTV
In short: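 Rat C6 glioma cells exposed to compound for 2 h at 37 °C; pregnenolone measured by radioimmunoassay and expressed as % increase over control; mean ± SEM of at least three determinations.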

Chain of Translocator protein (P16257 whole entry, looked up): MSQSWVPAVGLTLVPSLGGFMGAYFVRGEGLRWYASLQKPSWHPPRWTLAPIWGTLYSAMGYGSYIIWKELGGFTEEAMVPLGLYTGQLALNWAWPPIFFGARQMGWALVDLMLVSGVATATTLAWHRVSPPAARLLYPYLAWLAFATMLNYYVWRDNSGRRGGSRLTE

SMILES	Ki (Translocator protein)	inhibition [1]	Activity [2]
CCCCN(CCCC)C(=O)C(=O)c1c(-c2ccc(Cl)cc2)[nH]c2ccccc12	1 nM	0%	55%
CCCNC(=O)C(=O)c1c(-c2ccccc2)[nH]c2ccccc12	815 nM		
CCCN(CCC)C(=O)C(=O)c1c(-c2ccc(Cl)cc2)[nH]c2ccccc12	4.65 nM	14%	40%
CCCCN(CCCC)C(=O)C(=O)c1c(-c2ccc(F)cc2)[nH]c2ccccc12		0%	26%
CCCCCN(CCCCC)C(=O)C(=O)c1c(-c2ccccc2)[nH]c2ccccc12	16 nM	3%	35%
O=C(C(=O)N1CCCCC1)c1c(-c2ccccc2)[nH]c2ccccc12	665 nM	3%	
O=C(C(=O)N1CCCC1)c1c(-c2ccccc2)[nH]c2ccccc12	2400 nM	4%	
O=C(C(=O)N1CCCCCC1)c1c(-c2ccccc2)[nH]c2ccccc12	33 nM	5%	
CCC(C)N(C(=O)C(=O)c1c(-c2ccccc2)[nH]c2ccccc12)C(C)CC (stereo unspecified)	17 nM	5%	10%
CCCCN(CCCC)C(=O)C(=O)c1c(-c2ccc(C)cc2)[nH]c2ccccc12	3.8 nM	11%	58%
CCCCNC(=O)C(=O)c1c(-c2ccccc2)[nH]c2ccccc12	1170 nM	12%	
CCCCCCN(CCCCCC)C(=O)C(=O)c1c(-c2ccc(Cl)cc2)[nH]c2ccccc12	0.55 nM	4%	109%
CCCCN(CCCC)C(=O)C(=O)c1c(-c2ccccc2)[nH]c2ccc(Cl)cc12	4.91 nM	13%	5%
CCCCN(CCCC)C(=O)C(=O)c1c(-c2ccccc2)[nH]c2ccccc12	7.5 nM	3%	23%
CCCCCCN(CCCCCC)C(=O)C(=O)c1c(-c2ccc(Cl)cc2)[nH]c2ccc(Cl)cc12	5.8 nM	3%	166%
CCN(CC)C(=O)C(=O)c1c(-c2ccccc2)[nH]c2ccccc12	43 nM	6%	
CCCCCCN(CCCCCC)C(=O)C(=O)c1c(-c2ccccc2)[nH]c2ccccc12		10%	30%
CCCN(CCC)C(=O)Cc1c(-c2ccc(Cl)cc2)nc2ccc(Cl)cn12 [ALPIDEM]	7 nM	28%	
CCCN(CCC)C(=O)C(=O)c1c(-c2ccccc2)[nH]c2ccccc12		16%	8%
CCCN(CCC)C(=O)C(=O)c1c(-c2ccccc2)[nH]c2ccc(Cl)cc12	2.8 nM	10%	10%
CCCCCCN(CCCCCC)C(=O)C(=O)c1c(-c2ccc(C)cc2)[nH]c2ccccc12	1.6 nM	6%	77%
CC(C)N(C(=O)C(=O)c1c(-c2ccccc2)[nH]c2ccccc12)C(C)C	103 nM	4%	
CCCN(CCC)C(=O)C(=O)c1c(-c2ccc(C)cc2)[nH]c2ccccc12		7%	148%
CCCCN(CCCC)C(=O)C(=O)c1c(-c2ccc(Cl)cc2)[nH]c2ccc(Cl)cc12	1.9 nM	0%	147%
CCCN(CCC)C(=O)C(=O)c1c(-c2ccc(F)cc2)[nH]c2ccccc12	4.28 nM	4%	20%
CCCN(CCC)C(=O)C(=O)c1c(-c2ccc(Cl)cc2)[nH]c2ccc(Cl)cc12	0.62 nM	5%	49%
CCCCCCN(CCCCCC)C(=O)C(=O)c1c(-c2ccc(F)cc2)[nH]c2ccccc12	0.37 nM	0%	62%
CCCCCCN(CCCCCC)C(=O)C(=O)c1c(-c2ccccc2)[nH]c2ccc(Cl)cc12	58.4 nM	3%	31%
